From ChEMBL document CHEMBL5653613 (Mol Cancer Ther, 2013) come the findings set out here.

For orientation: IC50 means the point on the concentration scale where inhibition reaches its midpoint.

In assay [1] the target is Hepatocyte growth factor receptor (Homo sapiens, UniProt P08581). The experiment in a line: Inhibition of MET (unknown origin).
The subject of assay [2] is ZR-75-1. Description: Induction of polyploidy in human ZR-75-1 cells at 5 uM incubated for 72 hrs by microscopic analysis. The assay is classed as functional, cell-based. The gist of the method: (§1)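 Cells stained with Hema-3 and photographed under a light microscope with CCD camera. Polyploid cells scored as percent of the population.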
In assay [3] the target is Macrophage-stimulating protein receptor (Homo sapiens, UniProt Q04912). Description: Inhibition of RON (unknown origin).
Sequence of Macrophage-stimulating protein receptor (Q04912 25-304 limits assumed): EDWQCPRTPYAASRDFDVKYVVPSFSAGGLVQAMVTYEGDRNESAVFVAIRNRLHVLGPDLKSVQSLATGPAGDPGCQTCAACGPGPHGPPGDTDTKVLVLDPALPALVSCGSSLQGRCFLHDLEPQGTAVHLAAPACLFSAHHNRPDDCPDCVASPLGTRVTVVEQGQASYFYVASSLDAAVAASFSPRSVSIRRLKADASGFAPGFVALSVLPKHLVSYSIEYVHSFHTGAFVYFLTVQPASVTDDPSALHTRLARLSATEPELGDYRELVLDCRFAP
Sequence of Macrophage-stimulating protein receptor (Q04912 310-1400 limits assumed): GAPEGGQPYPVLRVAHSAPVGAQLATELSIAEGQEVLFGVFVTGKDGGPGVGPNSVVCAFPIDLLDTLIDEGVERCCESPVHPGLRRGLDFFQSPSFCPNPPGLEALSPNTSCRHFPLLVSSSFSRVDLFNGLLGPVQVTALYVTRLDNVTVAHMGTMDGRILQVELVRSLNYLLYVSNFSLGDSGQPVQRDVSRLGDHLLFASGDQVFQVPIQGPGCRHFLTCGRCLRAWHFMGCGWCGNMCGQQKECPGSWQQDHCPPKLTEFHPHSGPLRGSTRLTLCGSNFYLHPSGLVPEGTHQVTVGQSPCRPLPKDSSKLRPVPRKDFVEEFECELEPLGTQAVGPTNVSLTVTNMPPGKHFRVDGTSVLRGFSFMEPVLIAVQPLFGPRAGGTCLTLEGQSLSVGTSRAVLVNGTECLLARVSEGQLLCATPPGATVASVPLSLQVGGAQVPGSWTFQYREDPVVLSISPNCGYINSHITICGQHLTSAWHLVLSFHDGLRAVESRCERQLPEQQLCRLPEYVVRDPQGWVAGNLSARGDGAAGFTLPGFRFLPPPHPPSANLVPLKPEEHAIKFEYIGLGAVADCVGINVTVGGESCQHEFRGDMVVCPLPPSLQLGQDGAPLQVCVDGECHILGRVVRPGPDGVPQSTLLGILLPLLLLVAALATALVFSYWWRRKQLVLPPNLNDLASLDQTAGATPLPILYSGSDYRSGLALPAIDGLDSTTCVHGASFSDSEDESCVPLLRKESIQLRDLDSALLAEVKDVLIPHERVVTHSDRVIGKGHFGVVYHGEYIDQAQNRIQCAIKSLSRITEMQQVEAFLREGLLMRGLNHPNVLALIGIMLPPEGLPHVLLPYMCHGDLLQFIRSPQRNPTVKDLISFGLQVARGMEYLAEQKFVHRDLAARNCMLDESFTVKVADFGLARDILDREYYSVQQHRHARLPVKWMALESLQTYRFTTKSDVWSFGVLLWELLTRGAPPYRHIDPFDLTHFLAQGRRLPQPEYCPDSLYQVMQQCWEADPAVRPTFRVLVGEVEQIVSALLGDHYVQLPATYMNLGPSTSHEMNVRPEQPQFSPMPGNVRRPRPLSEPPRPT
Assay [4] relates to T47D. The experiment in a line: Induction of polyploidy in human T47D cells at 5 uM incubated for 72 hrs by microscopic analysis. The assay is classed as functional, cell-based. The gist of the method:
as §1

A further assay relates to MCF7. Description: Induction of polyploidy in human MCF7 cells at 5 uM incubated for 72 hrs by microscopic analysis. The assay is classed as functional, cell-based. The gist of the method:
as §1

The subject of assay [5] is T47D. Description: Induction of cell cycle arrest in human T47D cells at 5 umol/L preincubated for 24 hrs followed by extensive compound washout and subsequent culturing in compound-free media measured for 60 to 120 mins by immunofluorescence staining based analysis. The format is functional. To be noted: dose 5.0 µmol/L. In short, it runs like this: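 T-47D cells were treated at 37°C with 5 µmol/L for 24 h, washed extensively, then cultured in DMEM with 10% FBS for 30, 60 and 120 min. α- and γ-tubulin were detected by immunofluorescence with DAPI, imaged at 400×. The control was a 24 h preincubation with 5 µmol/L RO-3306. One of 2 experiments.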

Assay [6] deals with ZR-75-1. Description: Cytotoxicity against human ZR-75-1 cells assessed as inhibition of cell viability incubated for 72 hrs by MTS assay. The assay is classed as functional, cell-based. In short, it runs like this: (§2)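 Untreated cells were seeded at 5,000 cells/well in 96-well plates and run as the control. They were exposed in triplicate for 72 h to graded doxorubicin, bleomycin, cisplatin, paclitaxel or methotrexate (nmol/L range). Viability was read by MTS assay and IC50 was calculated.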
For orientation: Tetrazolium assays rely on reduction of a dye to a coloured formazan, in cell work by metabolically active cells.

Assay [7] concerns T47D. Description: Cytotoxicity against human T47D cells assessed as inhibition of cell viability incubated for 72 hrs by MTS assay. The assay is classed as functional, cell-based. The gist of the method: as §2

Activity calls are given as the source filed them. The calls are words filed in the database; no cut-off is given here.

Sequence of Hepatocyte growth factor receptor (P08581 whole entry): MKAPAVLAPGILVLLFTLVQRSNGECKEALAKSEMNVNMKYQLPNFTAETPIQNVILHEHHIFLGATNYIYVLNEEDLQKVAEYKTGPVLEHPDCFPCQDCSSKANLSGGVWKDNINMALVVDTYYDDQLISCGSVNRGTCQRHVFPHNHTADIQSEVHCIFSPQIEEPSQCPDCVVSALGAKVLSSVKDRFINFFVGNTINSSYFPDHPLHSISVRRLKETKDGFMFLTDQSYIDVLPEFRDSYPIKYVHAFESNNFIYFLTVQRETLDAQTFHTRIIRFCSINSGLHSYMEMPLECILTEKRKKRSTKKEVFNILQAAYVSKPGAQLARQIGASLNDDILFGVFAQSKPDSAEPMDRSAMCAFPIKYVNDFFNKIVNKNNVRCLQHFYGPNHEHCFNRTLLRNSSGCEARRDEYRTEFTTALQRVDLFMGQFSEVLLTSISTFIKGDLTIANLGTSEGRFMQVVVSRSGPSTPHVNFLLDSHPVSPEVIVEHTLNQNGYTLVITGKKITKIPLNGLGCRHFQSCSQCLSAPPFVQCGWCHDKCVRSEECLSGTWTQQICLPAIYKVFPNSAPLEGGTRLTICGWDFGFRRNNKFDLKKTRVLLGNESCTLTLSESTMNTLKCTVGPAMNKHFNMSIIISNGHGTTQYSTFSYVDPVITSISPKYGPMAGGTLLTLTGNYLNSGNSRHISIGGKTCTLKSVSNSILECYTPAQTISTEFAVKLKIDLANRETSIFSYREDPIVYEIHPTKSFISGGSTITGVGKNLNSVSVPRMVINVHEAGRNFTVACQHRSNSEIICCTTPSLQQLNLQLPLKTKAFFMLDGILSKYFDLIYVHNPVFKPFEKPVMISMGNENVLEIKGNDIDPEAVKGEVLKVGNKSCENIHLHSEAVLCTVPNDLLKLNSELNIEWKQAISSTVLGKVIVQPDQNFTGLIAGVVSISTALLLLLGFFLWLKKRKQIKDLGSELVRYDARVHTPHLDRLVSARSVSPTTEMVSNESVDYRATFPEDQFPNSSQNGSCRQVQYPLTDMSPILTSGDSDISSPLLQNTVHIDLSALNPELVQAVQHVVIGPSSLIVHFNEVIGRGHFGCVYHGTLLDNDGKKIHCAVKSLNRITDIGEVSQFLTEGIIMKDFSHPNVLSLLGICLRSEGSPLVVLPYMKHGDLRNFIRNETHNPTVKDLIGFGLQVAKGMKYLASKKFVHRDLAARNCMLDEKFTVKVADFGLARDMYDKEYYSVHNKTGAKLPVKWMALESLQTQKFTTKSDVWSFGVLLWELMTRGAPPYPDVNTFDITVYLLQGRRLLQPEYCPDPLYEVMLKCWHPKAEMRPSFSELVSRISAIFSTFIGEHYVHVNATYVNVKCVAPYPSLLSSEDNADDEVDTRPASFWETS

In the case of `COc1ccc2c(Oc3ccc(NC(=O)c4c(C)n(CC(C)(C)O)n(-c5ccccc5)c4=O)cc3F)ccnc2c1`, the IC50 in assay [1] stood at 4 nM; in assay [3], 9 nM. Besides, the result in the assay on ZR-75-1 [2], in the assay with T47D [4] and with MCF7 was inactive.

As to `Cc1[nH]c(/C=C2\C(=O)Nc3ccc(S(=O)(=O)Cc4c(Cl)cccc4Cl)cc32)c(C)c1C(=O)N1CCC[C@@H]1CN1CCCC1`, the result with ZR-75-1 [2], with T47D [4] and in the assay with MCF7 was inactive.

Consider `O=C1N=C(NCc2cccs2)S/C1=C\c1ccc2ncccc2c1`, for which the result in the assay with T47D [5] was inactive.

Turning to `COc1cccc2c1C(=O)c1c(O)c3c(c(O)c1C2=O)C[C@@](O)(C(=O)CO)C[C@@H]3O[C@H]1C[C@H](N)[C@H](O)[C@H](C)O1` [DOXORUBICIN], the concentration for half-maximal inhibition (IC50) with ZR-75-1 [6] (Homo sapiens, ZR-75-1, 72 h) was 453 nM; in the assay on T47D [7] (Homo sapiens, T47D, 72 h) it was 264 nM.

`CN(Cc1cnc2nc(N)nc(N)c2n1)c1ccc(C(=O)N[C@@H](CCC(=O)O)C(=O)O)cc1` [METHOTREXATE]: the concentration for half-maximal inhibition (IC50) with ZR-75-1 [6] (Homo sapiens, ZR-75-1, 72 h) worked out at 66 nM; in the assay on T47D [7] (Homo sapiens, T47D, 72 h), 64.4 nM.

Consider `CC(=O)O[C@H]1C(=O)[C@@]2(C)[C@H]([C@H](OC(=O)c3ccccc3)[C@]3(O)C[C@H](OC(=O)[C@H](O)[C@@H](NC(=O)c4ccccc4)c4ccccc4)C(C)=C1C3(C)C)[C@]1(OC(C)=O)CO[C@@H]1C[C@@H]2O` [PACLITAXEL], for which the half-inhibitory concentration (IC50) was determined as 6.2 nM in the assay on ZR-75-1 [6] (Homo sapiens, ZR-75-1, 72 h) and 4 nM with T47D [7] (Homo sapiens, T47D, 72 h).

BLEOMYCIN: the 50% inhibitory concentration (IC50) with ZR-75-1 [6] (zr-75-1) turned out to be 165 nM; in the assay on T47D [7] (t47d), 129 nM.
